For test [1], the system named is CL1-5. As to the kind of experiment: Reduction in total wild type EGFR levels in gefinitib-insensitive and 24 hrs serum starved human CL1-5 cells at 10 uM pre-incubated for 1 hr before EGF stimulation for 30 mins by Western blot method. Format: functional. The essentials: (§1)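 Cells in RPMI-1640 with 10% FBS were plated at 1×10^6 per 10-cm dish, cultured overnight, then kept serum-free for 24 h. They were pre-treated with 10 μM compound for 1 h, serum-free, then stimulated with EGF 20 ng/mL (20 min in methods, 30 min in legend). Whole-cell lysates, 40 μg/lane, were run on 10% SDS-PAGE, blotted to PVDF, probed for pan-EGFR and pEGFR (Tyr1068), and detected by ECL.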
On the technique in general: A western blot detects proteins with antibodies after separation by electrophoresis.

Test [2] concerns the target Epidermal growth factor receptor (Homo sapiens) (UniProt P00533). Conditions: CL1-5, at 10 µM.
Test [3] relates to Epidermal growth factor receptor (Homo sapiens), P00533 [L858R,T790M]. The note with it: NCI-H1975, at 10 µM.
Test [4] deals with NCI-H1975. Nature of the test: Reduction in total EGFR L858R and T790M mutant levels in gefinitib-resistant and 24 hrs serum starved human NCI-H1975 cells at 10 uM pre-incubated for 1 hr before EGF stimulation for 30 mins by Western blot method. In kind it is functional, cell-based. The essentials:
as §1

Molecules are shown by their SMILES. Active and inactive are the calls of the source. The calls are words filed in the database; no cut-off is given here.

Sequence of Epidermal growth factor receptor (Homo sapiens), P00533 [L858R,T790M] (P00533 whole entry T790M/L858R, looked up): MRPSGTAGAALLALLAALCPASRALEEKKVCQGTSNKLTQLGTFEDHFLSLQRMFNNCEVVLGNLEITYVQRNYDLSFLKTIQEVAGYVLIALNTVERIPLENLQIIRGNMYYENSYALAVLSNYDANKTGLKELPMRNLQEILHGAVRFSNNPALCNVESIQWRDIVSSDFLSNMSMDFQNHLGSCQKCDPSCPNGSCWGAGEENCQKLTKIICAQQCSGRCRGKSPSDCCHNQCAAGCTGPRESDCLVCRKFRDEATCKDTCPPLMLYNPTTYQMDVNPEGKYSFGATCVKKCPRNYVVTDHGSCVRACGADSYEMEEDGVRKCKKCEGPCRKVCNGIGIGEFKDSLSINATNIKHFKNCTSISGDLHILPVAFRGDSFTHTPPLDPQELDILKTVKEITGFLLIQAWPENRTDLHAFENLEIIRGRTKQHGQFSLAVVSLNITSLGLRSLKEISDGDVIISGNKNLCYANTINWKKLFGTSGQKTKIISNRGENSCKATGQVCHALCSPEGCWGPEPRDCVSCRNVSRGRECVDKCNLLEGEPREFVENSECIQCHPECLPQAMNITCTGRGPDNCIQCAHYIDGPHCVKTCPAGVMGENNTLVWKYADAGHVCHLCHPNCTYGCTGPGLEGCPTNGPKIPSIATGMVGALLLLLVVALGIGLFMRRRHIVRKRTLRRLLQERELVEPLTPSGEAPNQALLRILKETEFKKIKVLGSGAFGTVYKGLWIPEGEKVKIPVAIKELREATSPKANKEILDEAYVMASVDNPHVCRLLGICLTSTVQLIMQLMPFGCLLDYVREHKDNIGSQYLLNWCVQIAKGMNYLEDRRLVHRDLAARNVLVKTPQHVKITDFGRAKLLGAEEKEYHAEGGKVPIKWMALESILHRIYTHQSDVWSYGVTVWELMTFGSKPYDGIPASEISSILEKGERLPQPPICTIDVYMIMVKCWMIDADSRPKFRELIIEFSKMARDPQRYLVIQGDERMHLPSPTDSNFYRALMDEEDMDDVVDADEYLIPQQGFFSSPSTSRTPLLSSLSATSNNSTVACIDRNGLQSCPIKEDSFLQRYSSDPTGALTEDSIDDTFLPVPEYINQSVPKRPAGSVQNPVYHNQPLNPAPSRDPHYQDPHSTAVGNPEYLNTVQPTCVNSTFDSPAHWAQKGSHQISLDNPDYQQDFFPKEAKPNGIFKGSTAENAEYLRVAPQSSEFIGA
Sequence of Epidermal growth factor receptor (Homo sapiens) (P00533 whole entry): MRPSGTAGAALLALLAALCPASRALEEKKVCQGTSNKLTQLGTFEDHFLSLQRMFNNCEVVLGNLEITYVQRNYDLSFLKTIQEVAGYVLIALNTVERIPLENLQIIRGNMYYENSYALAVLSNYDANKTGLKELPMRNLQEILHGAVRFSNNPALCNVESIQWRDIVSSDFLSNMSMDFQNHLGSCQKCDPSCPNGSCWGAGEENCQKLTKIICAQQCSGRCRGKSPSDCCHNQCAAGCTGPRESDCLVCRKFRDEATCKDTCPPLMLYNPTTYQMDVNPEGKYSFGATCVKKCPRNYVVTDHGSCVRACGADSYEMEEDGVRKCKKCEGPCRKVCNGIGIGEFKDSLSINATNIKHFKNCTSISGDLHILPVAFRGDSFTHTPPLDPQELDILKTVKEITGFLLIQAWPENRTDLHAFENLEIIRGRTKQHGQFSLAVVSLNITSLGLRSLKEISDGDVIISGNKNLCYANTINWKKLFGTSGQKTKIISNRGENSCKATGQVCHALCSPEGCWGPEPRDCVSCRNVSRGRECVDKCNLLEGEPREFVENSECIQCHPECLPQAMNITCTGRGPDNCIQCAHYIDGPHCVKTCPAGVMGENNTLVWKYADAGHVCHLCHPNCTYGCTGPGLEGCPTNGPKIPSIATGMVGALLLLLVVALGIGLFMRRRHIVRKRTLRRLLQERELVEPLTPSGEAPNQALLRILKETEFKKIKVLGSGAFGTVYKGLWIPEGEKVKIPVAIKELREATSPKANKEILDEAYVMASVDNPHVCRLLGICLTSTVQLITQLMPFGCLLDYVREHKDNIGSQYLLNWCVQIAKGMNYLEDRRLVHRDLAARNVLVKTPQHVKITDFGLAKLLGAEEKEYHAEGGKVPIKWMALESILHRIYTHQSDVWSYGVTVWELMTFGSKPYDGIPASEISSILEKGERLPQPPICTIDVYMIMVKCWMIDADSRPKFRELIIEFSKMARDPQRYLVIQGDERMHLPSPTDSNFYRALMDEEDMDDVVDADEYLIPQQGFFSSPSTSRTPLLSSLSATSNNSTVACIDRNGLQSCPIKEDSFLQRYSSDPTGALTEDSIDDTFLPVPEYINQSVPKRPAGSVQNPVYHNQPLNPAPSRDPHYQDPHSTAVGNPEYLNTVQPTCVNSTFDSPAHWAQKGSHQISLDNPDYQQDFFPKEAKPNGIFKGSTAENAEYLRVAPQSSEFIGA

For `COc1cc(/C=C/C(=O)/C(CCC(=O)O)=C(O)/C=C/c2ccc(O)c(OC)c2)ccc1O`, the inhibition entry in test [1], in test [2], in test [3] and in test [4] was “inactive” each time.
For the molecule `CCOC(=O)CC/C(C(=O)/C=C/c1ccc(OC)c(OC)c1)=C(O)\C=C\c1ccc(OC)c(OC)c1`, the inhibition entry in test [1], in test [2], in test [3] and in test [4] was “inactive” each time.
For the molecule `O=C(O)CC/C(C(=O)/C=C/c1ccc(O)c(O)c1)=C(O)\C=C\c1ccc(O)c(O)c1`, the inhibition entry in test [1], in test [2], in test [3] and in test [4] was “inactive” throughout.
Regarding `CCOC(=O)CC/C(C(=O)/C=C/c1cc(O)c(OC)c(OC)c1)=C(O)\C=C\c1cc(O)c(OC)c(OC)c1`, in test [1], the inhibition entry is “inactive”. Also, the inhibition result in test [2] and in test [3] was “Active” throughout.
On to `CCOC(=O)CC/C(C(=O)/C=C/c1ccc(O)c(OC)c1)=C(O)\C=C\c1ccc(O)c(OC)c1`, for which the inhibition result in test [1] and in test [2] was “Active” throughout. In addition, the inhibition result in test [3] and in test [4] was “inactive” each time.
For the molecule `COc1cc(/C=C/C(=O)/C(CCC(=O)O)=C(O)/C=C/c2ccc(O)c(O)c2)ccc1O`, the inhibition result in test [1], in test [2], in test [3] and in test [4] was “inactive” throughout.
On to `CCOC(=O)CC/C(C(=O)/C=C/c1ccc(O)c(OC)c1)=C(O)\C=C\c1ccc(O)c(O)c1`, for which the inhibition result in test [1], in test [2], in test [3] and in test [4] was “Active” each time.
For the molecule `COC(=O)COc1ccc(/C=C/C(=O)/C=C(O)/C=C/c2ccc(OCC(=O)OC)c(OC)c2)cc1OC`, the inhibition result in test [1], in test [2], in test [3] and in test [4] was “inactive” each time.
With `CCOC(=O)CC/C(C(=O)/C=C/c1ccc(O)c(O)c1)=C(O)\C=C\c1ccc(O)c(O)c1`, the inhibition result in test [1] and in test [2] was “Active” throughout. In addition, the inhibition result in test [3] and in test [4] was “inactive” each time.
On to `COc1cc(/C=C/C(=O)/C=C(O)/C=C/c2ccc(OCC(=O)Nc3ccccc3)c(OC)c2)ccc1OCC(=O)Nc1ccccc1`, for which the inhibition entry in test [1], in test [2], in test [3] and in test [4] was “inactive” each time.
Take `CCOC(=O)CCCOc1ccc(/C=C/C(=O)/C(CCC(=O)OCC)=C(O)/C=C/c2ccc(OCCCC(=O)OCC)c(OC)c2)cc1OC`: the inhibition result in test [1], in test [2], in test [3] and in test [4] was “inactive” in each case.
For the molecule `CCOC(=O)CC/C(C(=O)/C=C/c1ccc(OC)c(OC)c1)=C(O)\C=C\c1ccc(O)c(OC)c1`, the inhibition result in test [1], in test [2], in test [3] and in test [4] was “Active” in each case.
With `COc1cc(/C=C/C(O)=C/C(=O)/C=C/c2ccc(O)c(O)c2)ccc1O`, the inhibition result in test [1] and in test [2] was “inactive” each time. Also, the inhibition entry in test [3] and in test [4] was “Active” in each case.
On to `COc1cc(/C=C/C(=O)/C=C(O)/C=C/c2cc(O)c(OC)c(OC)c2)cc(O)c1OC`, for which the inhibition entry in test [1], in test [2], in test [3] and in test [4] was “inactive” each time.
As for `COc1cc(/C=C/C(=O)/C(CCC(=O)O)=C(O)/C=C/c2ccc(OCCCC(=O)O)c(OC)c2)ccc1OCCCC(=O)O`, the inhibition result in test [1], in test [2], in test [3] and in test [4] was “inactive” throughout.
As for `COc1ccc(/C=C/C(=O)/C=C(O)/C=C/c2ccc(OC)c(OC)c2OC)cc1OC`, the inhibition result in test [1], in test [2], in test [3] and in test [4] was “Active” throughout.
With `CCOC(=O)CCCOc1ccc(/C=C/C(=O)/C=C(O)/C=C/c2ccc(OCCCC(=O)OCC)c(OC)c2)cc1OC`, the inhibition entry in test [1], in test [2], in test [3] and in test [4] was “inactive” each time.
As to `COc1cc(OC)c(OC)cc1/C=C/C(=O)/C=C(O)/C=C/c1cc(OC)c(OC)cc1OC`, the inhibition entry in test [1], in test [2], in test [3] and in test [4] was “Active” throughout.
As for `COc1ccc(CCC(=O)CC(O)CCc2ccc(OC)c(OC)c2)cc1OC` (configuration not stated), the inhibition result in test [1], in test [2], in test [3] and in test [4] was “inactive” in each case.
On to `CCOC(=O)/C=C/C(C(=O)/C=C/c1ccc(OC)c(OC)c1)=C(O)\C=C\c1ccc(OC)c(OC)c1`, for which the inhibition result in test [1], in test [2], in test [3] and in test [4] was “inactive” throughout.
Regarding `COc1cc(/C=C/C(O)=C/C(=O)/C=C/c2ccc(O)cc2)ccc1O`, the inhibition entry in test [1], in test [2], in test [3] and in test [4] was “inactive” in each case.
In the case of `CCOC(=O)/C=C/C(C(=O)/C=C/c1ccc(O)c(O)c1)=C(O)\C=C\c1ccc(O)c(OC)c1`, the inhibition entry in test [1], in test [2], in test [3] and in test [4] was “inactive” in each case.
`COc1cc(/C=C/C(=O)/C(C(C)=O)=C(O)/C=C/c2ccc(O)c(OC)c2)ccc1O`: the inhibition entry in test [1], in test [2], in test [3] and in test [4] was “Active” throughout.
Regarding `COc1cc(F)c(/C=C/C(=O)/C=C(O)/C=C/c2cc(OC)c(OC)cc2F)cc1OC`, the inhibition entry in test [1], in test [2], in test [3] and in test [4] was “Active” each time.
For the molecule `COc1cc(OC)c(OC)cc1/C=C/C(O)=C/C(=O)/C=C/c1ccc(OC)c(OC)c1`, the inhibition result in test [1], in test [2], in test [3] and in test [4] was “Active” each time.
Take `COc1cc(/C=C/C(=O)/C=C(O)/C=C/c2ccc(OCCCC(=O)O)c(OC)c2)ccc1OCCCC(=O)O`: the inhibition entry in test [1], in test [2], in test [3] and in test [4] was “inactive” throughout.
Regarding `COc1ccc(/C=C/C(=O)/C(C)=C(O)/C=C/c2ccc(OC)c(OC)c2)cc1OC`, the inhibition entry in test [1], in test [2], in test [3] and in test [4] was “Active” throughout.
Take `CCOC(=O)/C=C/C(C(=O)/C=C/c1ccc(O)c(OC)c1)=C(O)\C=C\c1ccc(O)c(OC)c1`: the inhibition result in test [1], in test [2], in test [3] and in test [4] was “inactive” each time.
On to `COc1ccc(/C=C/C(=O)/C=C(O)/C=C/c2ccc(OC)c(OC)c2OC)c(OC)c1OC`, for which the inhibition entry in test [1], in test [2], in test [3] and in test [4] was “Active” in each case.
As for `CCOC(=O)CC/C(C(=O)/C=C/c1cc(OC)c(O)c(OC)c1)=C(O)\C=C\c1cc(OC)c(O)c(OC)c1`, the inhibition entry in test [1], in test [2], in test [3] and in test [4] was “inactive” in each case.
Turning to `CCOC(=O)CC/C(C(=O)/C=C/c1ccc(OCC(=O)OC)c(OC)c1)=C(O)\C=C\c1ccc(OCC(=O)OC)c(OC)c1`, the inhibition result in test [1], in test [2], in test [3] and in test [4] was “inactive” each time.
`COc1cc(/C=C/C(=O)/C=C(O)/C=C/c2ccc(OCC(=O)O)c(OC)c2)ccc1OCC(=O)O`: the inhibition result in test [1], in test [2], in test [3] and in test [4] was “inactive” in each case.

The values above are taken from ChEMBL document CHEMBL3400092 (2015).
